# Data published in ChEMBL document CHEMBL3352199, “Biological evaluation of halogenated thiazolo[3,2-a]pyrimidin-3-one carboxylic acid derivatives targeting the YycG histidine kinase” (Eur J Med Chem, 2014).
# The source made the active and inactive calls.
# Test system: Staphylococcus epidermidis
# Test: Antimicrobial activity against Staphylococcus epidermidis ATCC 35984 after 12 to 16 hrs by broth micro-dilution method
# Format: functional
# Details: not given
# Method in brief: (§1)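 Broth micro-dilution in tubes per CLSI. Serial twofold dilutions in Mueller-Hinton broth, top final concentration 200. The inoculum was 6 h cultures adjusted to 0.5 McFarland. Incubated 37 °C 12–16 h. MIC is the lowest concentration with no visible growth by eye. Growth control (no drug) and sterility control (uninoculated broth) were included.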
row,Structure (SMILES),MIC [µM]
1,CCOC(=O)C1=C(C)N=c2s/c(=C\c3ccc(OCC(=O)O)cc3)c(=O)n2C1c1ccc(Cl)cc1 (centres undefined),200
2,COc1ccc(C2C=C(c3ccccc3)N=c3s/c(=C\c4ccc(-c5cccc(C(=O)O)c5)o4)c(=O)n32)cc1 (centres undefined),1.56
3,CCOC(=O)C1=C(c2ccccc2)N=c2s/c(=C\c3ccc(-c4cccc(C(=O)O)c4)o3)c(=O)n2C1c1ccc([N+](=O)[O-])cc1 (centres undefined),1.56
4,Cc1nnc(SCC2=C(C(=O)O)N3C(=O)[C@@H](NC(=O)Cn4cnnn4)[C@H]3SC2)s1 [CEFAZOLIN],17.6
5,CCOC(=O)C1=C(c2ccccc2)N=c2s/c(=C\c3ccc(-c4cccc(C(=O)O)c4)o3)c(=O)n2C1c1ccc(O)cc1 (centres undefined),50
6,CCOC(=O)C1=C(c2ccccc2)N=c2s/c(=C\c3ccc(-c4cccc(C(=O)O)c4)o3)c(=O)n2C1c1ccc(OC)cc1 (centres undefined),3.12
7,CCOC(=O)C1=C(c2ccccc2)N=c2s/c(=C\c3ccc(-c4cccc(C(=O)O)c4)o3)c(=O)n2C1c1ccccc1 (centres undefined),200
8,CCOC(=O)C1=C(c2ccccc2)N=c2s/c(=C\c3ccc(-c4ccc(C(=O)O)cc4)o3)c(=O)n2C1c1ccc(F)cc1 (centres undefined),6.25
9,CCOC(=O)C1=C(c2ccccc2)N=c2s/c(=C\c3ccc(-c4ccc(C(=O)O)cc4)o3)c(=O)n2C1c1ccc(Cl)cc1 (centres undefined),6.25
10,CCOC(=O)C1=C(c2ccccc2)N=c2s/c(=C\c3ccc(-c4cccc(C(=O)O)c4)o3)c(=O)n2C1c1ccc2c(c1)OCO2 (centres undefined),6.25

# Test system: Staphylococcus epidermidis
# Test: Antimicrobial activity against Staphylococcus epidermidis ATCC 12228 after 12 to 16 hrs by broth micro-dilution method
# Format: functional
# Details: not given
# Method in brief: as §1
row,Structure (SMILES),MIC [µM]
1,CCOC(=O)C1=C(C)N=c2s/c(=C\c3ccc(OCC(=O)O)cc3)c(=O)n2C1c1ccc(Cl)cc1 (centres undefined),200
2,COc1ccc(C2C=C(c3ccccc3)N=c3s/c(=C\c4ccc(-c5cccc(C(=O)O)c5)o4)c(=O)n32)cc1 (centres undefined),6.25
3,CCOC(=O)C1=C(c2ccccc2)N=c2s/c(=C\c3ccc(-c4cccc(C(=O)O)c4)o3)c(=O)n2C1c1ccc([N+](=O)[O-])cc1 (centres undefined),3.12
4,Cc1nnc(SCC2=C(C(=O)O)N3C(=O)[C@@H](NC(=O)Cn4cnnn4)[C@H]3SC2)s1 [CEFAZOLIN],17.6
5,CCOC(=O)C1=C(c2ccccc2)N=c2s/c(=C\c3ccc(-c4cccc(C(=O)O)c4)o3)c(=O)n2C1c1ccc(O)cc1 (centres undefined),50
6,CCOC(=O)C1=C(c2ccccc2)N=c2s/c(=C\c3ccc(-c4cccc(C(=O)O)c4)o3)c(=O)n2C1c1ccc(OC)cc1 (centres undefined),3.12
7,CCOC(=O)C1=C(c2ccccc2)N=c2s/c(=C\c3ccc(-c4cccc(C(=O)O)c4)o3)c(=O)n2C1c1ccccc1 (centres undefined),200
8,CCOC(=O)C1=C(c2ccccc2)N=c2s/c(=C\c3ccc(-c4ccc(C(=O)O)cc4)o3)c(=O)n2C1c1ccc(F)cc1 (centres undefined),6.25
9,CCOC(=O)C1=C(c2ccccc2)N=c2s/c(=C\c3ccc(-c4ccc(C(=O)O)cc4)o3)c(=O)n2C1c1ccc(Cl)cc1 (centres undefined),3.12
10,CCOC(=O)C1=C(c2ccccc2)N=c2s/c(=C\c3ccc(-c4cccc(C(=O)O)c4)o3)c(=O)n2C1c1ccc2c(c1)OCO2 (centres undefined),6.25

# Test system: Staphylococcus aureus
# Test: Antimicrobial activity against Staphylococcus aureus ATCC 25923 after 12 to 16 hrs by broth micro-dilution method
# Format: functional
# Details: not given
# Method in brief: as §1
row,Structure (SMILES),MIC [µM]
1,COc1ccc(C2C=C(c3ccccc3)N=c3s/c(=C\c4ccc(-c5cccc(C(=O)O)c5)o4)c(=O)n32)cc1 (centres undefined),6.25
2,CCOC(=O)C1=C(c2ccccc2)N=c2s/c(=C\c3ccc(-c4cccc(C(=O)O)c4)o3)c(=O)n2C1c1ccc([N+](=O)[O-])cc1 (centres undefined),25
3,Cc1nnc(SCC2=C(C(=O)O)N3C(=O)[C@@H](NC(=O)Cn4cnnn4)[C@H]3SC2)s1 [CEFAZOLIN],17.6
4,CCOC(=O)C1=C(c2ccccc2)N=c2s/c(=C\c3ccc(-c4ccc(C(=O)O)cc4)o3)c(=O)n2C1c1ccc(F)cc1 (centres undefined),6.25
5,CCOC(=O)C1=C(c2ccccc2)N=c2s/c(=C\c3ccc(-c4ccc(C(=O)O)cc4)o3)c(=O)n2C1c1ccc(Cl)cc1 (centres undefined),6.25
6,CCOC(=O)C1=C(c2ccccc2)N=c2s/c(=C\c3ccc(-c4cccc(C(=O)O)c4)o3)c(=O)n2C1c1ccc2c(c1)OCO2 (centres undefined),6.25

# Test system: Escherichia coli
# Test: Antimicrobial activity against Escherichia coli ATCC 25922 after 12 to 16 hrs by broth micro-dilution method
# Format: functional
# Details: not given
# Method in brief: as §1
row,Structure (SMILES),MIC [µM]
1,CCOC(=O)C1=C(C)N=c2s/c(=C\c3ccc(OCC(=O)O)cc3)c(=O)n2C1c1ccc(Cl)cc1 (centres undefined),> 200
2,COc1ccc(C2C=C(c3ccccc3)N=c3s/c(=C\c4ccc(-c5cccc(C(=O)O)c5)o4)c(=O)n32)cc1 (centres undefined),> 200
3,CCOC(=O)C1=C(c2ccccc2)N=c2s/c(=C\c3ccc(-c4cccc(C(=O)O)c4)o3)c(=O)n2C1c1ccc([N+](=O)[O-])cc1 (centres undefined),> 200
4,CCOC(=O)C1=C(c2ccccc2)N=c2s/c(=C\c3ccc(-c4cccc(C(=O)O)c4)o3)c(=O)n2C1c1ccc(O)cc1 (centres undefined),> 200
5,CCOC(=O)C1=C(c2ccccc2)N=c2s/c(=C\c3ccc(-c4cccc(C(=O)O)c4)o3)c(=O)n2C1c1ccc(OC)cc1 (centres undefined),> 200
6,CCOC(=O)C1=C(c2ccccc2)N=c2s/c(=C\c3ccc(-c4cccc(C(=O)O)c4)o3)c(=O)n2C1c1ccccc1 (centres undefined),> 200
7,CCOC(=O)C1=C(c2ccccc2)N=c2s/c(=C\c3ccc(-c4ccc(C(=O)O)cc4)o3)c(=O)n2C1c1ccc(F)cc1 (centres undefined),> 200
8,CCOC(=O)C1=C(c2ccccc2)N=c2s/c(=C\c3ccc(-c4ccc(C(=O)O)cc4)o3)c(=O)n2C1c1ccc(Cl)cc1 (centres undefined),> 200
9,CCOC(=O)C1=C(c2ccccc2)N=c2s/c(=C\c3ccc(-c4cccc(C(=O)O)c4)o3)c(=O)n2C1c1ccc2c(c1)OCO2 (centres undefined),> 200

# Test system: Shigella flexneri
# Test: Antimicrobial activity against Shigella flexneri 301 after 12 to 16 hrs by broth micro-dilution method
# Format: functional
# Details: not given
# Method in brief: as §1
row,Structure (SMILES),MIC [µM]
1,CCOC(=O)C1=C(C)N=c2s/c(=C\c3ccc(OCC(=O)O)cc3)c(=O)n2C1c1ccc(Cl)cc1 (centres undefined),> 200
2,COc1ccc(C2C=C(c3ccccc3)N=c3s/c(=C\c4ccc(-c5cccc(C(=O)O)c5)o4)c(=O)n32)cc1 (centres undefined),> 200
3,CCOC(=O)C1=C(c2ccccc2)N=c2s/c(=C\c3ccc(-c4cccc(C(=O)O)c4)o3)c(=O)n2C1c1ccc([N+](=O)[O-])cc1 (centres undefined),> 200
4,CCOC(=O)C1=C(c2ccccc2)N=c2s/c(=C\c3ccc(-c4cccc(C(=O)O)c4)o3)c(=O)n2C1c1ccc(O)cc1 (centres undefined),> 200
5,CCOC(=O)C1=C(c2ccccc2)N=c2s/c(=C\c3ccc(-c4cccc(C(=O)O)c4)o3)c(=O)n2C1c1ccc(OC)cc1 (centres undefined),> 200
6,CCOC(=O)C1=C(c2ccccc2)N=c2s/c(=C\c3ccc(-c4cccc(C(=O)O)c4)o3)c(=O)n2C1c1ccccc1 (centres undefined),> 200
7,CCOC(=O)C1=C(c2ccccc2)N=c2s/c(=C\c3ccc(-c4ccc(C(=O)O)cc4)o3)c(=O)n2C1c1ccc(F)cc1 (centres undefined),> 200
8,CCOC(=O)C1=C(c2ccccc2)N=c2s/c(=C\c3ccc(-c4ccc(C(=O)O)cc4)o3)c(=O)n2C1c1ccc(Cl)cc1 (centres undefined),> 200
9,CCOC(=O)C1=C(c2ccccc2)N=c2s/c(=C\c3ccc(-c4cccc(C(=O)O)c4)o3)c(=O)n2C1c1ccc2c(c1)OCO2 (centres undefined),> 200

# Test system: Staphylococcus epidermidis
# Test: Antibiofilm activity against Staphylococcus epidermidis ATCC 35984 at 50 uM after 18 hrs by crystal violet staining method
# Format: functional, organism-based
# Details: not given
# Method in brief: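 S. epidermidis ATCC35984 suspension seeded in microtiter wells, 37 °C 6 h to form young biofilm. PBS-washed ×4, then fresh TSB with graded compound dilutions, 37 °C 18 h. Washed, methanol-fixed 15 min, air-dried, crystal violet stained, OD570 read. Cut-off ODc = mean OD570 of negative control + 3×SD (0.28); triplicate.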
row,Structure (SMILES),Activity
1,CCOC(=O)C1=C(C)N=c2s/c(=C\c3ccc(OCC(=O)O)cc3)c(=O)n2C1c1ccc(Cl)cc1 (centres undefined),inactive
2,COc1ccc(C2C=C(c3ccccc3)N=c3s/c(=C\c4ccc(-c5cccc(C(=O)O)c5)o4)c(=O)n32)cc1 (centres undefined),inactive
3,CCOC(=O)C1=C(c2ccccc2)N=c2s/c(=C\c3ccc(-c4cccc(C(=O)O)c4)o3)c(=O)n2C1c1ccc([N+](=O)[O-])cc1 (centres undefined),inactive
4,CCOC(=O)C1=C(c2ccccc2)N=c2s/c(=C\c3ccc(-c4cccc(C(=O)O)c4)o3)c(=O)n2C1c1ccc(O)cc1 (centres undefined),inactive
5,CCOC(=O)C1=C(c2ccccc2)N=c2s/c(=C\c3ccc(-c4cccc(C(=O)O)c4)o3)c(=O)n2C1c1ccc(OC)cc1 (centres undefined),Active
6,CCOC(=O)C1=C(c2ccccc2)N=c2s/c(=C\c3ccc(-c4cccc(C(=O)O)c4)o3)c(=O)n2C1c1ccccc1 (centres undefined),inactive
7,CCOC(=O)C1=C(c2ccccc2)N=c2s/c(=C\c3ccc(-c4ccc(C(=O)O)cc4)o3)c(=O)n2C1c1ccc(F)cc1 (centres undefined),Active
8,CCOC(=O)C1=C(c2ccccc2)N=c2s/c(=C\c3ccc(-c4ccc(C(=O)O)cc4)o3)c(=O)n2C1c1ccc(Cl)cc1 (centres undefined),Active
9,CCOC(=O)C1=C(c2ccccc2)N=c2s/c(=C\c3ccc(-c4cccc(C(=O)O)c4)o3)c(=O)n2C1c1ccc2c(c1)OCO2 (centres undefined),Active

# Test system: not listed separately
# Test: Hemolytic activity in human erythrocytes at 100 uM after 1 hr by spectrophotometry
# Format: ADME, cell-based
# Details: erythrocyte, 50 µM, in the assay text read “50 uM” for “100 uM”
# Method in brief: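 Healthy human erythrocytes exposed to compounds. After incubation, centrifuged at 350 × g for 10 min, and hemolysis read as supernatant absorbance at 570 nm. DMSO (0.1%) served as negative control and Triton X-100 (1%) as positive control.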
row,Structure (SMILES),Activity
1,CCOC(=O)C1=C(C)N=c2s/c(=C\c3ccc(OCC(=O)O)cc3)c(=O)n2C1c1ccc(Cl)cc1 (centres undefined),Non-toxic
2,COc1ccc(C2C=C(c3ccccc3)N=c3s/c(=C\c4ccc(-c5cccc(C(=O)O)c5)o4)c(=O)n32)cc1 (centres undefined),Non-toxic
3,CCOC(=O)C1=C(c2ccccc2)N=c2s/c(=C\c3ccc(-c4cccc(C(=O)O)c4)o3)c(=O)n2C1c1ccc([N+](=O)[O-])cc1 (centres undefined),Non-toxic
4,CCOC(=O)C1=C(c2ccccc2)N=c2s/c(=C\c3ccc(-c4cccc(C(=O)O)c4)o3)c(=O)n2C1c1ccc(O)cc1 (centres undefined),Non-toxic
5,CCOC(=O)C1=C(c2ccccc2)N=c2s/c(=C\c3ccc(-c4cccc(C(=O)O)c4)o3)c(=O)n2C1c1ccc(OC)cc1 (centres undefined),Non-toxic
6,CCOC(=O)C1=C(c2ccccc2)N=c2s/c(=C\c3ccc(-c4cccc(C(=O)O)c4)o3)c(=O)n2C1c1ccccc1 (centres undefined),Non-toxic
7,CCOC(=O)C1=C(c2ccccc2)N=c2s/c(=C\c3ccc(-c4ccc(C(=O)O)cc4)o3)c(=O)n2C1c1ccc(F)cc1 (centres undefined),Non-toxic
8,CCOC(=O)C1=C(c2ccccc2)N=c2s/c(=C\c3ccc(-c4ccc(C(=O)O)cc4)o3)c(=O)n2C1c1ccc(Cl)cc1 (centres undefined),Non-toxic
9,CCOC(=O)C1=C(c2ccccc2)N=c2s/c(=C\c3ccc(-c4cccc(C(=O)O)c4)o3)c(=O)n2C1c1ccc2c(c1)OCO2 (centres undefined),Non-toxic

# Test system: not listed separately
# Test: Inhibition of recombinant YycG kinase HK domain autophosphorylation activity (unknown origin) expressed in Escherichia coli BL21 (DE3) preincubated for 30 mins by ATP-Luminescence assay
# Details: not given
# Method in brief: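 YycG HATPase_c + HisKA domains, expressed in E. coli BL21(DE3), purified on Ni-NTA. Protein at 0.13 mmol/L pre-incubated with serial compound dilutions in 40 mmol/L Tris pH 8.0, 20 mmol/L MgCl₂, 0.1 mg/mL BSA, 25 °C 30 min. ATP 4 mmol/L added, 30 min at 25 °C. Remaining ATP measured by Kinase-Glo luminescence. IC50 fitted from phosphorylation-inhibition rates.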
row,Structure (SMILES),IC50 [µM]
1,COc1ccc(C2C=C(c3ccccc3)N=c3s/c(=C\c4ccc(-c5cccc(C(=O)O)c5)o4)c(=O)n32)cc1 (centres undefined),49.9
2,CCOC(=O)C1=C(c2ccccc2)N=c2s/c(=C\c3ccc(-c4cccc(C(=O)O)c4)o3)c(=O)n2C1c1ccc2c(c1)OCO2 (centres undefined),14
